Experimental data from ChEMBL document CHEMBL2321760, “Design, synthesis, and biological evaluation of a series of benzo[de][1,7]naphthyridin-7(8H)-ones bearing a functionalized longer chain appendage as novel PARP1 inhibitors” (J Med Chem, 2013).
Active and inactive are the calls of the source. The calls are words filed in the database; no cut-off is given here.

What was measured:
[1] = Cytotoxicity against Chinese hamster BRCA2-deficient VC8 cells assessed as growth inhibition; type: cell-based; conditions: Cricetulus griseus, V-C8
How it was run: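 V-C8 (BRCA2-deficient Chinese hamster lung fibroblasts) grown in F12 with 10% FBS, 37 °C, 5% CO2. Six concentrations per test. CC50 is the concentration reducing proliferation and growth by 50%, calculated by Logit method from at least three independent tests.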

[2] = molecular target: Poly [ADP-ribose] polymerase 1 (Homo sapiens, UniProt P09874); test: Inhibition of human recombinant PARP1 after 1 hr by ELISA
Chain of Poly [ADP-ribose] polymerase 1 (P09874 whole entry): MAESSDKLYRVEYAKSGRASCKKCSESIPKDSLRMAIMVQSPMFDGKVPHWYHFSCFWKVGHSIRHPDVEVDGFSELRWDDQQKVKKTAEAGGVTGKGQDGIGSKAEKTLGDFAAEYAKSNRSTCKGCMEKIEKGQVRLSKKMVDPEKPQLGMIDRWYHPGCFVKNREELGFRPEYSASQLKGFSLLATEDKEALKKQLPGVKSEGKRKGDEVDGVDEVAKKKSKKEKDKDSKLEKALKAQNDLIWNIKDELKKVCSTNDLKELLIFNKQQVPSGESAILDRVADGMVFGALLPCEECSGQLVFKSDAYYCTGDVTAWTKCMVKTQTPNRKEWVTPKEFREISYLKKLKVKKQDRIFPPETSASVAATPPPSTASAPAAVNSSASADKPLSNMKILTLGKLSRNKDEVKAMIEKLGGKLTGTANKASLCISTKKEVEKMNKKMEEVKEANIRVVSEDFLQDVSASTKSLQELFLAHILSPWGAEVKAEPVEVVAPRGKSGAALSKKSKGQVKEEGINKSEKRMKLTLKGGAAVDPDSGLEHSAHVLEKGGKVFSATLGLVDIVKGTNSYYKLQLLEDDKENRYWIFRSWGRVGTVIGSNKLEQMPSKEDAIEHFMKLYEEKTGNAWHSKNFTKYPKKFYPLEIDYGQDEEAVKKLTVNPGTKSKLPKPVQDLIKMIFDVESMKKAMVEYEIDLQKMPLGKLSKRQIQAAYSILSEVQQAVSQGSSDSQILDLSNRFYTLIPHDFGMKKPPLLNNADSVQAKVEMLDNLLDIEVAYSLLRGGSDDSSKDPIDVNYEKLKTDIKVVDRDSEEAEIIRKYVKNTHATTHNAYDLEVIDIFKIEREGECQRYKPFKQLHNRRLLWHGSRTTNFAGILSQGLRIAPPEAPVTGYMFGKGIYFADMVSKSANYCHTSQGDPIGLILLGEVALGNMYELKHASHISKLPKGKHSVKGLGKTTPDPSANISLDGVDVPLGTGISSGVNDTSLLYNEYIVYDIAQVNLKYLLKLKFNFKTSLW

[3] = Cytotoxicity against Chinese hamster V79 cells expressing wild type BRCA2 assessed as growth inhibition; type: cell-based, Cricetulus griseus
How it was run: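 V79 (wild-type Chinese hamster lung fibroblasts) grown in RPMI-1640 with 10% FBS, 37 °C, 5% CO2. Six concentrations per test. CC50 is the concentration reducing proliferation and growth by 50%, calculated by Logit method from at least three independent tests.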

[4] = Cytotoxicity against human BRCA1-deficient MDA-MB-436 cells assessed as growth inhibition; type: cell-based
How it was run: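 Proliferation assay in BRCA1-mutant human breast cancer MDA-MB-436 cells. Six concentrations per test. CC50 calculated by Logit method from at least three independent tests.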

PARP 1, 2 and 3 = PARP 1, 2 and 3 (Homo sapiens, UniProt P09874+Q9Y6F1+Q9UGN5); test: Inhibition of PARP1/PARP2 in human SKOV3 cells assessed as reduction in H2O2-induced PARylation incubated for 4 hrs prior to H2O2 treatment; type: cell-based; conditions: sk-ov-3
[5] = Volume of distribution at steady state in rat at 10 mg/kg, iv; type: ADME, organism-based; set-up: dose 10 mg/kg, route intravenous; conditions: in vivo, read-out: Vdss
How it was run: (§1)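 Rat intravenous PK, 10 mg/kg iv. Vehicle DMSO, Tween 80, normal saline. Clearance, Vss and half-life derived from plasma concentration-time data. Values are the average of three runs.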

[6] = Cmax in rat at 20 mg/kg, po; type: ADME, organism-based; set-up: dose 20 mg/kg, route oral; conditions: in vivo
How it was run: (§2)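 Rat oral PK, 20 mg/kg po. Vehicle DMSO, Tween 80, normal saline. Cmax, Tmax, AUC0-∞ and oral bioavailability F taken from plasma concentration-time curves. Values are the average of three runs.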

[7] = Ratio of AZD2281 CC50 to compound CC50 for Chinese hamster BRCA2-deficient VC8 cells; type: ADME, cell-based, Cricetulus griseus
Rattus norvegicus [8] = test: (§3) AUC (0 to infinity) in rat at 20 mg/kg, po; type: ADME, organism-based, Plasma; set-up: time infinity, dose 20 mg/kg, route oral; conditions: in vivo; how it was run: as §2
[9] = Ratio of AZD2281 CC50 to compound CC50 for human BRCA1-deficient MDA-MB-436 cells; type: ADME
SK-OV-3 [10] = test: Potentiation of temozolomide-induced cytotoxicity in human SKOV3 cells assessed as reduction in temozolomide IC50 at 1 uM after 7 days by sulforhodamine B assay; type: functional
How it was run: (§4)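 SKOV3 cells in DMEM with 10% FBS were given gradient concentrations of temozolomide, alone or with compound at 0.5 or 1.0 µM, for 7 days. Cytotoxicity read by sulforhodamine B. Temozolomide IC50 reported as mean ± SD, n=3.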

Rattus norvegicus [11] = test: (§5) Oral bioavailability in rat at 20 mg/kg; type: ADME, organism-based; conditions: in vivo; how it was run: as §2
[12] = molecular target: Poly [ADP-ribose] polymerase 1 (Cricetulus griseus) (UniProt Q9R152); test: Inhibition of PARP1 in Chinese hamster BRCA2-deficient VC8 cells assessed as impairment of cell cycle progression at 0.5 uM after 24 hrs by propidium iodide staining-based FACS flow cytometric analysis
Chain of Poly [ADP-ribose] polymerase 1 (Cricetulus griseus) (Q9R152 whole entry): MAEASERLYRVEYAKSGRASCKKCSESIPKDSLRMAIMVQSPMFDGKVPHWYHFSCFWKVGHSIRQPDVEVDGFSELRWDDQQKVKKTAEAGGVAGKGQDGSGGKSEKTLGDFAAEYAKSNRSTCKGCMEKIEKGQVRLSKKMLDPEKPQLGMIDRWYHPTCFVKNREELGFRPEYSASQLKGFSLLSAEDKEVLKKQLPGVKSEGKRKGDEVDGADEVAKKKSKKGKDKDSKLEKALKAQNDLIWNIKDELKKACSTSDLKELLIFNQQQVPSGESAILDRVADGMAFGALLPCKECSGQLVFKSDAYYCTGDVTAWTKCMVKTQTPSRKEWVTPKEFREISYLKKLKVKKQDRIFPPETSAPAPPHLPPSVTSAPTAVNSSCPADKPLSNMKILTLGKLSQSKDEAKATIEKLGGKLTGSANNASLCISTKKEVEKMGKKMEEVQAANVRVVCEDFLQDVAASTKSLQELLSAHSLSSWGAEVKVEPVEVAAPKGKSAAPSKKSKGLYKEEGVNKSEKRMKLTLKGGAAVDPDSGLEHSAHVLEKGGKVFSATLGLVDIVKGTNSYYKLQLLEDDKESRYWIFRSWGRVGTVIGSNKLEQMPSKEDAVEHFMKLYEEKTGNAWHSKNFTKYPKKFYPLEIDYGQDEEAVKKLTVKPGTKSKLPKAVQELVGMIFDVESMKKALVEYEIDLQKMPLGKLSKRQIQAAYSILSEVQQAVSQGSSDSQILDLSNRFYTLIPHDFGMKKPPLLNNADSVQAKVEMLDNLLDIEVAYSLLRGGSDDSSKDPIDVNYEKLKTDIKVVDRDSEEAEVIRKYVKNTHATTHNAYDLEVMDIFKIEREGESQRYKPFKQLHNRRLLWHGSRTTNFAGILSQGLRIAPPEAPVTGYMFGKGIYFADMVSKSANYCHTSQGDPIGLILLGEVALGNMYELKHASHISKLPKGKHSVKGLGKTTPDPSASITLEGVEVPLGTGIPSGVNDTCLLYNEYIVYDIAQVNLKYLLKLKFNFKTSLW
How it was run: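 BRCA2-deficient V-C8 cells treated with compound at 0.5 µM, 37 °C, 24 h. Cells then harvested, fixed and stained with 10 µg/mL propidium iodide. Cell-cycle distribution read by flow cytometry, at least 10,000 events per sample.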

hERG (KCNH2) = hERG (KCNH2) (Homo sapiens, UniProt Q12809); test: Inhibition of human ERG at 5 uM relative to control
Chain of hERG (KCNH2) (Q12809 whole entry): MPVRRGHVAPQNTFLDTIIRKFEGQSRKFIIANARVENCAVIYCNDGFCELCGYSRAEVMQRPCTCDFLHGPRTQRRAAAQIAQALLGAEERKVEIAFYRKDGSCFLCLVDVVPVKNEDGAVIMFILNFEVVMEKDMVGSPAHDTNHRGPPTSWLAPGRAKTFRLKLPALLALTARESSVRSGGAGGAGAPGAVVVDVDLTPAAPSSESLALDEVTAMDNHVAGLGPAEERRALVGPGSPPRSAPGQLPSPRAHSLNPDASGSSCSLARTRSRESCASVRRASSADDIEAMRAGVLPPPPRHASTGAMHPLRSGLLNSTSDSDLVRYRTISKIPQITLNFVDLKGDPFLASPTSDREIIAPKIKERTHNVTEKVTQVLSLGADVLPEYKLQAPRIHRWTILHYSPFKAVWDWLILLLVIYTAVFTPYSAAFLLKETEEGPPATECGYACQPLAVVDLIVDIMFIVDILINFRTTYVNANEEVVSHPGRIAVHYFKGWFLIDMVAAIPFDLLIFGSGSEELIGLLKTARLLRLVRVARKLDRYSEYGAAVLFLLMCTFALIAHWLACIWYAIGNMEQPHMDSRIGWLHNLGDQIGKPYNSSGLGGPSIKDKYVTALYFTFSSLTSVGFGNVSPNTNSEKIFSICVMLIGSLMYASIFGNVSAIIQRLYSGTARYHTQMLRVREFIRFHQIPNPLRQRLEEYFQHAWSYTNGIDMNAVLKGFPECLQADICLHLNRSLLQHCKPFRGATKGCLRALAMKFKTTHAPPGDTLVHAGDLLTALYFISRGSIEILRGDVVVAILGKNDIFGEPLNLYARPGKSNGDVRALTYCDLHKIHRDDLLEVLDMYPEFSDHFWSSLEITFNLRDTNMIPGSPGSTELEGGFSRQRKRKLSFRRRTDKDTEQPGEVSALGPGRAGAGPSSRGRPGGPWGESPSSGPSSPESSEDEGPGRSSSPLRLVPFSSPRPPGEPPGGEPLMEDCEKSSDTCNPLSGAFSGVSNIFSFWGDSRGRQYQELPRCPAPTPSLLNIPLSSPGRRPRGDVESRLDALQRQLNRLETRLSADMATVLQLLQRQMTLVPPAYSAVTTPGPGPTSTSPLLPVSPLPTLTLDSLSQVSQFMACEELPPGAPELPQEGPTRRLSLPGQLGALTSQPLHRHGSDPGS

SK-OV-3 [13] = test: Potentiation of temozolomide-induced cytotoxicity in human SKOV3 cells assessed as reduction in temozolomide IC50 at 0.5 uM after 7 days by sulforhodamine B assay; type: functional; how it was run: as §4
[14] = Half life in rat at 10 mg/kg, iv; type: ADME, organism-based; set-up: dose 10 mg/kg, route intravenous; conditions: in vivo; how it was run: as §1
Rattus norvegicus [15] = test: (§6) Clearance in rat at 10 mg/kg, iv; type: ADME, organism-based; set-up: dose 10 mg/kg, route intravenous; conditions: in vivo; how it was run: as §1
[16] = Tmax in rat at 20 mg/kg, po; type: ADME, organism-based; set-up: dose 20 mg/kg, route oral; conditions: in vivo; how it was run: as §2
[17] = as §3; type: ADME, organism-based, Plasma; set-up: time infinity, dose 20 mg/kg, route oral; conditions: plasma; how it was run: as §2
[18] = as §5; type: ADME, organism-based; conditions: in vivo; how it was run: as §2
[19] = Ratio of CC50 for Chinese hamster BRCA2-deficient VC8 cells to IC50 for human recombinant PARP1
[20] = as §6; type: ADME, organism-based; set-up: dose 10 mg/kg, route intravenous; conditions: in vivo; how it was run: as §1

| IC50 [2] [µM] | Compound | CC50 [1] [µM] | CC50 [3] [µM] | further results |
| --- | --- | --- | --- | --- |
| 0.045 | O=C1NCC2c3c(cccc31)CCN2C(=O)C1CCCN1C(=O)c1cc(Cc2n[nH]c(=O)c3ccccc23)ccc1F (stereo not drawn) | > 1 | > 10 | – |
| 0.00056 | O=C(c1cc(Cc2n[nH]c(=O)c3ccccc23)ccc1F)N1CCc2cccc3c2C1CC3F (stereo not drawn) | > 10 | > 10 | CC50 [4]: 4.3 µM |
| 0.00346 | O=C1CC2c3c(cccc31)CCN2C(=O)c1cc(Cc2n[nH]c(=O)c3ccccc23)ccc1F (stereo not drawn) | 0.00453 | > 10 | IC50 (PARP 1, 2 and 3): 0.00049 µM; Vd [5]: 4.56 L/kg; Cmax [6]: 116 ng/mL; Ratio [7]: 40; AUC (Rattus norvegicus [8]): 980 ng·h/mL; Ratio [9]: 160; CC50 [4]: < 0.00026 µM; fold change (FC) (SK-OV-3 [10]): 22.2; F (Rattus norvegicus [11]): 10%; inhibition [12]: Active; inhibition at 5 µM (hERG (KCNH2)): 34%; fold change (FC) (SK-OV-3 [13]): 19.5; half-life [14]: 66.6 min; CL (Rattus norvegicus [15]): 128 mL/min/kg; Tmax [16]: 26.4 min |
| 0.00031 | O=C1NCC2c3c(cccc31)CCN2C(=O)c1cc(Cc2n[nH]c(=O)c3ccccc23)ccc1F (stereo not drawn) | 0.096 | > 10 | IC50 (PARP 1, 2 and 3): 0.0661 µM; Vd [5]: 4.27 L/kg; Cmax [6]: 722 ng/mL; AUC(0-inf) [17]: 1820 ng·h/mL; Ratio [9]: 2; CC50 [4]: 0.0233 µM; fold change (FC) (SK-OV-3 [10]): 10.6; bioavailability [18]: 21%; Ratio CC50/IC50 [19]: 300; inhibition [12]: Active; inhibition at 5 µM (hERG (KCNH2)): 17%; fold change (FC) (SK-OV-3 [13]): 9.3; half-life [14]: 104 min; clearance [20]: 38 mL/min/kg; Tmax [16]: 25.2 min |
| 0.0862 | O=C(c1cc(Cc2n[nH]c(=O)c3ccccc23)ccc1F)N1CCc2cccc3c2C1CC3O (stereo not drawn) | > 10 | > 10 | – |
| 0.036 | Cc1c(Cc2ccc(F)c(C(=O)N3CCc4cccc5c4C3CNC5=O)c2)n[nH]c(=O)c1C (stereo not drawn) | > 1 | > 10 | – |
| 0.156 | O=C(c1cc(Cc2n[nH]c(=O)c3ccccc23)ccc1F)N1CCc2cccc3c2C1CNC3 (stereo not drawn) | > 10 | > 10 | – |
| 0.0018 | O=C1NCC2c3c(cccc31)CCN2C(=O)c1cc(Cc2n[nH]c(=O)c3c2CCCC3)ccc1F (stereo not drawn) | 0.114 | > 10 | Ratio [7]: 2 |
| 0.033 | O=C(NCC(=O)N1CCc2cccc3c2C1CNC3=O)c1cc(Cc2n[nH]c(=O)c3ccccc23)ccc1F (stereo not drawn) | > 1 | > 10 | – |
| 0.387 | O=C1CC2c3c(cccc3N1)CCN2C(=O)c1cc(Cc2n[nH]c(=O)c3ccccc23)ccc1F (stereo not drawn) | > 10 | > 10 | – |
| 0.21 | Cc1cc(Cc2ccc(F)c(C(=O)N3CCc4cccc5c4C3CNC5=O)c2)n[nH]c1=O (stereo not drawn) | – | – | – |
| 0.0766 | NC1CC2c3c(cccc31)CCN2C(=O)c1cc(Cc2n[nH]c(=O)c3ccccc23)ccc1F (stereo not drawn) | > 10 | > 10 | – |
| 0.0019 | O=C1NCC2c3c(cccc31)CCN2C(=O)C1CCN(C(=O)c2cc(Cc3n[nH]c(=O)c4ccccc34)ccc2F)CC1 (stereo not drawn) | > 1 | > 10 | CC50 [4]: 0.344 µM |

The next lines start with the compound.

| Compound | IC50 [2] [µM] | CC50 [1] [µM] | CC50 [3] [µM] | further results |
| --- | --- | --- | --- | --- |
| COc1ccc(N2CCN(C(=O)CNC(=O)CCN3CCc4cccc5c4C3CNC5=O)CC2)cc1 (stereo not drawn) | 8.72 | – | – | – |
| O=C(CN1CCc2cccc3c2C1CNC3=O)N[C@@H](Cc1ccccc1)C(=O)N1CC=C(c2ccc(F)cc2)CC1 (stereo partly drawn) | 0.49 | – | – | – |
| O=C(CCN1CCc2cccc3c2C1CNC3=O)NCC(=O)N1CCN(c2ccccc2F)CC1 (stereo not drawn) | 8.96 | – | – | – |
| O=C1NCC2c3c(cccc31)CCN2CC(=O)N1C[C@H]2CNC[C@H]2C1 (stereo partly drawn) | 8.8 | – | – | – |
| O=C(CCN1CCc2cccc3c2C1CNC3=O)NCC(=O)N1CCN(c2ncccn2)CC1 (stereo not drawn) | 8.52 | – | – | – |
| COc1ccc(N2CCN(C(=O)CNC(=O)CCCN3CCc4cccc5c4C3CNC5=O)CC2)cc1 (stereo not drawn) | 8.89 | – | – | – |
| O=C(N[C@@H]1C[C@H](O)c2ccccc21)c1cc(Cc2n[nH]c(=O)c3ccccc23)ccc1F (relative stereo) | 0.00481 | 0.418 | 1.49 | CC50 [4]: 4.52 µM |
| O=C(NC1CC(=O)c2ccccc21)c1cc(Cc2n[nH]c(=O)c3ccccc23)ccc1F (stereo not drawn) | 0.0839 | > 10 | > 10 | – |
| O=C(c1cc(Cc2n[nH]c(=O)c3ccccc23)ccc1F)N1CCN(C(=O)C2CC2)CC1 [OLAPARIB] | – | 0.201 | > 10 | CC50 [4]: 0.0432 µM; fold change (FC) (SK-OV-3 [10]): 10.4; fold change (FC) (SK-OV-3 [13]): 9.6 |
| CN(C(=O)c1cc(Cc2n[nH]c(=O)c3ccccc23)ccc1F)C1CC(=O)c2ccccc21 (stereo not drawn) | 0.0112 | 4.68 | > 10 | – |
| C[C@H](NC(=O)CN1CCc2cccc3c2C1CNC3=O)C(=O)N1CC=C(c2ccc(F)cc2)CC1 (stereo partly drawn) | 0.019 | – | – | – |
| COc1ccc(N2CCN(C(=O)CNC(=O)CN3CCc4cccc5c4C3CNC5=O)CC2)cc1 (stereo not drawn) | 0.3 | – | – | – |
| O=C1NCC2c3c(cccc31)CCN2CC(=O)N1CC2CCCNC2C1 (stereo not drawn) | 9.35 | – | – | – |
| O=C(c1cc(Cc2n[nH]c(=O)c3ccccc23)ccc1F)N1Cc2cccc3c2C(C1)NCC3 (stereo not drawn) | 0.00139 | 0.63 | > 10 | CC50 [4]: 0.556 µM |
| O=C(N[C@@H]1C[C@@H](O)c2ccccc21)c1cc(Cc2n[nH]c(=O)c3ccccc23)ccc1F (relative stereo) | 0.00057 | 2.27 | 4.26 | CC50 [4]: 0.775 µM |
| O=C1NCC2c3c(cccc31)CCN2CC(=O)N1CCC2CNCC21 (stereo not drawn) | 9.38 | – | – | – |
| O=C1NCC2c3c(cccc31)CCN2CC(=O)N1CCn2c(nnc2C(F)(F)F)C1 (stereo not drawn) | > 10 | – | – | – |
| O=C(NC1CNC(=O)c2ccccc21)c1cc(Cc2n[nH]c(=O)c3ccccc23)ccc1F (stereo not drawn) | 0.0863 | > 10 | > 10 | – |
| C[C@@H](NC(=O)CN1CCc2cccc3c2C1CNC3=O)C(=O)N1CC=C(c2ccc(F)cc2)CC1 (stereo partly drawn) | 0.21 | – | – | – |
| O=C(CCN1CCc2cccc3c2C1CNC3=O)NCC(=O)N1CC=C(c2ccc(F)cc2)CC1 (stereo not drawn) | 1.1 | – | – | – |
| O=C(CN1CCc2cccc3c2C1CNC3=O)N[C@H](Cc1ccccc1)C(=O)N1CC=C(c2ccc(F)cc2)CC1 (stereo partly drawn) | > 10 | – | – | – |
| O=C(NC1CNC(=O)c2ccccc21)c1cccc(Cc2n[nH]c(=O)c3ccccc23)c1 (stereo not drawn) | 0.146 | > 10 | > 10 | – |
